From ChEMBL document CHEMBL3992549, “Combretastatin A4-β-Galactosyl Conjugates for Ovarian Cancer Prodrug Monotherapy” (ACS Med Chem Lett, 2017)
The source made the active and inactive calls. No cut-off for these calls is given here.

Columns and labels:
[1] = organism: Homo sapiens; assay: Induction of microtubule disruption in human OVCAR3 cells assessed as cytoskeleton contraction at 1 nM after 24 hrs by Alexa Fluor 647/DAPI staining based fluorescence microscopic method; assay type: cell-based
How it was run: (§1)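 OVCAR3 cells treated for 24 h, then imaged by confocal fluorescence microscopy. Nuclei were stained directly with DAPI. α-Tubulin was detected with an Alexa Fluor 647-conjugated secondary antibody. Microtubule architecture, cytoskeleton and nuclear morphology (contraction, fragmentation) were scored.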

[2] = tested on: OVK18; assay: Cytotoxicity against human OVK18 cells assessed as reduction in cell viability at 10 nM after 48 hrs in presence of beta-galactosidase inhibitor beta-GA by WST8 assay; assay type: functional, cell-based
How it was run: (§2)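 β-Galactosidase inhibition condition was 1 mM β-GA present during compound treatment.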

[3] = organism: Homo sapiens; assay: Induction of microtubule disruption in human OVCAR3 cells assessed as cytoskeleton contraction at 10 nM after 24 hrs by Alexa Fluor 647/DAPI staining based fluorescence microscopic method; assay type: cell-based; how it was run: as §1
[4] = organism: Homo sapiens; assay: Induction of microtubule disruption in human OVCAR3 cells assessed as change in microtubule architecture at 10 nM after 24 hrs by Alexa Fluor 647/DAPI staining based fluorescence microscopic method; assay type: cell-based; how it was run: as §1
[5] = tested on: OVCAR-3; assay: Cytotoxicity against human OVCAR3 cells assessed as reduction in cell viability after 72 hrs by WST8 assay; assay type: functional, cell-based; details: OVCAR-3, 72 h
[6] = molecular target: T1, Beta-galactosidase (Homo sapiens, UniProt P16278); assay: Prodrug activation in PBS buffer assessed as beta-galactosidase (unknown origin) mediated CA4 formation at 0.2 mM after 1 hr by HPLC analysis; details: 200 µM
T1 sequence (P16278 whole entry): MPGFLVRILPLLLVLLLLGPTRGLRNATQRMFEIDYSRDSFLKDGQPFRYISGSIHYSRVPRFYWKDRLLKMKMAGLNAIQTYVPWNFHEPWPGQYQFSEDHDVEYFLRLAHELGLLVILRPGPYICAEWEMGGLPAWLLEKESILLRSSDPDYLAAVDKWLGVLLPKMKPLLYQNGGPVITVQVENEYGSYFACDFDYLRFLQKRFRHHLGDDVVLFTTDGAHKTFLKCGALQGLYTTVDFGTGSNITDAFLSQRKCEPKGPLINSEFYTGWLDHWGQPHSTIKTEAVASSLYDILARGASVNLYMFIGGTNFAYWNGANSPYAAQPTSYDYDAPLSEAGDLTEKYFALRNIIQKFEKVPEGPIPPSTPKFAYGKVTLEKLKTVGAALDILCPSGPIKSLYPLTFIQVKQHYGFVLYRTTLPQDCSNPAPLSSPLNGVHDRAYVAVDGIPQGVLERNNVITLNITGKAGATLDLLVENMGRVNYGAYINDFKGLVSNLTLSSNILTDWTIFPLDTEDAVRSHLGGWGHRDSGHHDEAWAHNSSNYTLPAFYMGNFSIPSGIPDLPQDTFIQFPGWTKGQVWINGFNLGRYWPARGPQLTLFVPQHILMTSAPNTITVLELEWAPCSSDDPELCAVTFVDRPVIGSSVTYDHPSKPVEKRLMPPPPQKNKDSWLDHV

[7] = organism: Sus scrofa; assay: Inhibition of pig brain tubulin polymerization at 5 uM measured every 1 min for 60 mins by HTS assay
[8] = organism: Homo sapiens; assay: Induction of microtubule disruption in human OVCAR3 cells assessed as nuclear fragmentation at 10 nM after 24 hrs by Alexa Fluor 647/DAPI staining based fluorescence microscopic method; assay type: cell-based; how it was run: as §1
[9] = tested on: OVCAR-3; assay: Cytotoxicity against human OVCAR3 cells assessed as reduction in cell viability at 10 nM after 48 hrs in presence of beta-galactosidase inhibitor beta-GA by WST8 assay; assay type: functional, cell-based; how it was run: as §2
[10] = Cytotoxicity against human OVK18 cells assessed as reduction in cell viability after 72 hrs by WST8 assay; assay type: functional, cell-based; details: OVK18, 72 h
[11] = organism: Homo sapiens; assay: Induction of microtubule disruption in human OVCAR3 cells assessed as change in microtubule architecture at 1 nM after 24 hrs by Alexa Fluor 647/DAPI staining based fluorescence microscopic method; assay type: cell-based; how it was run: as §1
[12] = organism: Homo sapiens; assay: Induction of microtubule disruption in human OVCAR3 cells assessed as nuclear contraction at 10 nM after 24 hrs by Alexa Fluor 647/DAPI staining based fluorescence microscopic method; assay type: cell-based; how it was run: as §1
[13] = organism: Homo sapiens; assay: Induction of microtubule disruption in human OVCAR3 cells assessed as cytoskeleton contraction at 20 to 200 nM after 24 hrs by Alexa Fluor 647/DAPI staining based fluorescence microscopic method; assay type: cell-based; how it was run: as §1
[14] = tested on: OVK18; assay: Cytotoxicity against human OVK18 cells assessed as reduction in cell viability at 200 nM after 48 hrs in presence of beta-galactosidase inhibitor beta-GA by WST8 assay; assay type: functional, cell-based; how it was run: as §2
[15] = organism: Homo sapiens; assay: Induction of microtubule disruption in human OVCAR3 cells assessed as change in microtubule architecture at 20 to 200 nM after 24 hrs by Alexa Fluor 647/DAPI staining based fluorescence microscopic method; assay type: cell-based; how it was run: as §1
[16] = organism: Homo sapiens; assay: Induction of microtubule disruption in human OVCAR3 cells assessed as nuclear contraction at 20 to 200 nM after 24 hrs by Alexa Fluor 647/DAPI staining based fluorescence microscopic method; assay type: cell-based; how it was run: as §1
[17] = tested on: OVCAR-3; assay: Cytotoxicity against human OVCAR3 cells assessed as reduction in cell viability at 200 nM after 48 hrs in presence of beta-galactosidase inhibitor beta-GA by WST8 assay; assay type: functional, cell-based; how it was run: as §2
[18] = organism: Homo sapiens; assay: Induction of microtubule disruption in human OVCAR3 cells assessed as nuclear fragmentation at 20 to 200 nM after 24 hrs by Alexa Fluor 647/DAPI staining based fluorescence microscopic method; assay type: cell-based; how it was run: as §1

**Q.** Which Activity [1] does the source give for `COc1ccc(/C=C\c2cc(OC)c(OC)c(OC)c2)cc1OCc1ccc(O[C@@H]2O[C@H](CO)[C@H](O)[C@H](O)[C@H]2O)cc1` here?
**A.** Its Activity is “Active”.

**Q.** What about the Activity [2] of the same compound?
**A.** Its Activity is “inactive”.

**Q.** And the Activity [3]?
**A.** The Activity was “Active”.

**Q.** What about the Activity [4] of the same compound?
**A.** Its Activity is “Active”.

**Q.** And the EC50 [5]?
**A.** Its EC50 is 2.47 nM.

**Q.** What about the Drug metabolism [6] of the same compound?
**A.** Its Drug metabolism is “Metabolite_Detected”.

**Q.** What about the inhibition [7] of the same compound?
**A.** Its inhibition is “inactive”.

**Q.** And the Activity [8]?
**A.** Its Activity is “Active”.

**Q.** What about the Activity [9] of the same compound?
**A.** The Activity was “inactive”.

**Q.** And the EC50 [10]?
**A.** Its EC50 is 2.67 nM.

**Q.** What about the Activity [11] of the same compound?
**A.** Its Activity is “inactive”.

**Q.** What about the Activity [12] of the same compound?
**A.** The Activity was “Active”.

**Q.** With `COc1ccc(/C=C\c2cc(OC)c(OC)c(OC)c2)cc1O` [COMBRETASTATIN A4] as the compound, how does the Activity [3] read?
**A.** The Activity was “Active”.

**Q.** And the Activity [4]?
**A.** The Activity was “Active”.

**Q.** What about the EC50 [5] of the same compound?
**A.** Its EC50 is 3.45 nM.

**Q.** And the Activity [8]?
**A.** Its Activity is “Active”.

**Q.** And the EC50 [10]?
**A.** The EC50 was 1.99 nM.

**Q.** And the Activity [12]?
**A.** Its Activity is “Active”.

**Q.** With `COc1ccc(/C=C\c2cc(OC)c(OC)c(OC)c2)cc1O[C@@H]1O[C@H](CO)[C@H](O)[C@H](O)[C@H]1O` as the compound, how does the Activity [13] read?
**A.** The Activity was “Active”.

**Q.** And the Activity [14]?
**A.** The Activity was “inactive”.

**Q.** And the Activity [15]?
**A.** The Activity was “Active”.

**Q.** And the EC50 [5]?
**A.** The EC50 was 69.1 nM.

**Q.** What about the Drug metabolism [6] of the same compound?
**A.** Its Drug metabolism is “Metabolite_Detected”.

**Q.** And the Activity [16]?
**A.** Its Activity is “Active”.

**Q.** What about the inhibition [7] of the same compound?
**A.** The inhibition was “inactive”.

**Q.** And the Activity [17]?
**A.** Its Activity is “inactive”.

**Q.** And the EC50 [10]?
**A.** Its EC50 is 252 nM.

**Q.** And the Activity [18]?
**A.** The Activity was “Active”.
